Source: ChEMBL document CHEMBL2440017, “Discovery of a potent, selective, and orally bioavailable histamine H3 receptor antagonist SAR110068 for the treatment of sleep-wake disorders” (Bioorg Med Chem Lett, 2013)
Activity calls are given as the source filed them. No cut-off for these calls is given here.

Assays:
[1] = Plasma concentration in cynomolgus monkey at 10 mg/kg, iv after 5 mins; type: ADME, organism-based, Macaca fascicularis; parameters: dose 10 mg/kg, route intravenous
Outline: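 Anaesthetized cynomolgus monkeys were dosed 10 mg/kg i.v. Plasma drug concentrations were measured at 5, 15 and 30 min post-dose, alongside arterial pressure, heart rate and ECG intervals.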

[2] = Plasma concentration in cynomolgus monkey at 30 mg/kg, iv after 15 mins; type: ADME, organism-based, Macaca fascicularis; parameters: dose 30 mg/kg, route intravenous
Plasma [3] = experiment: Metabolic stability in monkey plasma; type: ADME, cell-free, Macaca mulatta; conditions: rhesus monkey
Outline: (§1)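 Compound stability measured in plasma of each species in vitro.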

Mus musculus [4] = experiment: Toxicity in mouse assessed as behavioral side effect at 30 mg/kg, po; type: organism-based; parameters: dose 30 mg/kg, route oral; conditions: in vivo
Outline: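 Group acute oral behavioral safety study in mice at 30 mg/kg p.o., scored for behavioral side effects.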

[5] = Elimination half life in OF1 mouse brain at 10 mg/kg, po; type: ADME, organism-based; parameters: dose 10 mg/kg, route oral; conditions: read-out: beta t1/2 (converted)
Outline: (§2)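 Oral gavage at 10 mg/kg to male OF1 mice (vehicle 5% DMSO/0.5% MC/0.2% Tween80, 1.0 mg/mL) or male Sprague-Dawley rats (vehicle 0.5% MC/0.2% Tween80, 1.0 mg/mL). Plasma and brain exposure and half-life determined.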

Plasma [6] = experiment: Metabolic stability in mouse plasma; type: ADME, cell-free; outline: as §1
[7] = Oral bioavailability in Sprague-Dawley rat plasma at 10 mg/kg; type: ADME, organism-based
Outline: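 Male Sprague–Dawley rats received 2 mg/kg i.v. (0.5 mg/mL in saline) or 10 mg/kg p.o. (1.0 mg/mL in 0.5% MC/0.2% Tween80). Plasma and brain AUC0-inf were measured, and the B/P ratio was calculated from i.v. AUC0-inf.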

[8] = Inhibition of CYP450 in human hepatocytes at > 100 uM; type: ADME, cell-based, Hepatocyte
[9] = target: Sigma non-opioid intracellular receptor 1 (Homo sapiens) (UniProt Q99720); experiment: Inhibition of sigma 1 receptor (unknown origin) at 10 uM
Outline: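 CEREP selectivity panel: percent inhibition of control specific binding at 10 µM.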

[10] = Metabolic stability in mouse microsomes; type: ADME, Microsome
Outline: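 Percentage biotransformation measured in vitro in liver microsomes of each species.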

Salmonella typhimurium = experiment: Genotoxicity in Salmonella typhimurium at 3 to 1000 ug/ml by Ames 2 test; type: toxicity, organism-based; conditions: salmonella enterica subsp. enterica serovar typhimurium
Outline: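 Ames II and micronucleus tests, Ames over 3–1000 µg/mL and MNT over 5–950 µg/mL. Each run with and without metabolic activation by human liver microsome preparations.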

Mus musculus [11] = experiment: Toxicity in mouse assessed as behavioral side effect at 10 to 30 mg/kg, po; type: organism-based; parameters: dose 10-30 mg/kg, route oral; conditions: in vivo
Outline: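 Acute oral behavioral safety evaluation in mice. Oral doses were 0, 10 and 30 mg/kg. Behavioral, neurologic and autonomic signs were scored.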

Histamine H3 receptor [12] = target: T1, Histamine H3 receptor (Homo sapiens, UniProt Q9Y5N1); experiment: Displacement of [3H]N-alpha-methylhistamine from human histamine H3 receptor expressed in CHO cells; type: cell-based
[13] = AUC (0 to infinity) in Sprague-Dawley rat brain at 2 mg/kg, iv; type: ADME, organism-based; parameters: dose 2 mg/kg, route intravenous, time infinity
Outline: (§3)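 Male OF1 mice or male Sprague-Dawley rats, single 2 mg/kg i.v. dose. Mouse vehicle 50% 1-methyl-2-pyrrolidinone in saline at 1.0 mg/mL; rat vehicle saline at 0.5 mg/mL. Plasma and brain levels followed over time; AUC0-inf, t1/2 and clearance derived from exposure. Brain/plasma ratio uses i.v. AUC0-inf.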

[14] = Elimination half life in OF1 mouse brain at 2 mg/kg, iv; type: ADME, organism-based; parameters: dose 2 mg/kg, route intravenous; conditions: read-out: beta t1/2 (converted); outline: as §3
Hepatocyte = experiment: Clearance in human hepatocytes; type: ADME, cell-based
Outline: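 Human hepatocytes in vitro, n = 4 preparations. Metabolic clearance expressed per 10^6 hepatocytes per hour. Also tested at a lower 0.5 concentration to check for concentration dependence.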

Histamine H3 receptor [15] = target: T1, Histamine H3 receptor; experiment: Antagonist activity at human histamine H3 receptor expressed in CHO cells co-expressing CRE-Luc; type: functional, cell-based
Rattus norvegicus = experiment: Awakening activity in rat assessed as increased wakefulness at 3 to 10 mg/kg, po after 4 hrs; type: functional, organism-based
Outline: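 Rats given compound orally at 3 or 10 mg/kg, or reference drugs i.p. or p.o. at 10 mg/kg. EEG recorded during the light phase and scored as wakefulness, slow wave sleep and REM sleep. Time-course analysis of the effects.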

Plasma [16] = experiment: Metabolic stability in human plasma; type: ADME, cell-free; outline: as §1
Cynomolgus monkey = experiment: Cardiotoxicity in cynomolgus monkey assessed as PR, QRS, QTc interval at 10 mg/kg, iv; type: toxicity, organism-based, Macaca fascicularis; parameters: dose 10 mg/kg, route intravenous; conditions: in vivo
Outline: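 Anaesthetized cynomolgus monkeys dosed 10 mg/kg i.v. Arterial blood pressure, heart rate and ECG (PR, QRS, QTc intervals) monitored. Plasma drug sampled at 5, 15 and 30 min post-dose.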

[17] = Elimination half life in Sprague-Dawley rat brain at 2 mg/kg, iv; type: ADME, organism-based; parameters: dose 2 mg/kg, route intravenous; conditions: read-out: beta t1/2 (converted); outline: as §3
Plasma [18] = experiment: Metabolic stability in rabbit plasma; type: ADME, cell-free, Oryctolagus cuniculus; outline: as §1
[19] = Lipophilicity, log P of the compound; type: physicochemical; conditions: octanol/water
Outline: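 clogP calculated with ACD/Labs methods.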

Cytochrome P450 1A2 = target: T2, Cytochrome P450 1A2 (Homo sapiens, UniProt P05177); experiment: Inhibition of CYP1A2 (unknown origin); type: ADME
T2 sequence (P05177 whole entry): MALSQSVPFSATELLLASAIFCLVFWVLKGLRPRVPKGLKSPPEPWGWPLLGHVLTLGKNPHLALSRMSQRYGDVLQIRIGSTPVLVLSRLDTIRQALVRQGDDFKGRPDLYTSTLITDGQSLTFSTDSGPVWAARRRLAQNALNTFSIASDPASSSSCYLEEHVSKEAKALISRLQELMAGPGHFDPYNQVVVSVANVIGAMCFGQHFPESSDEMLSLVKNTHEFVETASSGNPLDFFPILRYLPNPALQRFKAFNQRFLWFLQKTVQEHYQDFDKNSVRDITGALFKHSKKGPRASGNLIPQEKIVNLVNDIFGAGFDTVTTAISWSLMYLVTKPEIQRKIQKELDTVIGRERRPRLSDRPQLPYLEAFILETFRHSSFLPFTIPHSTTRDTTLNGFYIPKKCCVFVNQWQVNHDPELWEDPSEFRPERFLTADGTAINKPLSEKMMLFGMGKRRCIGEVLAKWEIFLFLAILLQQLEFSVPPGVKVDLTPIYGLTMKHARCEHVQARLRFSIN

[20] = AUC (0 to infinity) in OF1 mouse plasma at 2 mg/kg, iv; type: ADME, organism-based; parameters: dose 2 mg/kg, route intravenous, time infinity; outline: as §3
Plasma [21] = experiment: Clearance in OF1 mouse plasma at 2 mg/kg, iv; type: ADME, organism-based; parameters: dose 2 mg/kg, route intravenous; conditions: in vivo; outline: as §3
[22] = Volume of distribution in OF1 mouse plasma at 2 mg/kg, iv; type: ADME, organism-based; parameters: dose 2 mg/kg, route intravenous
Outline: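 Male OF1 mice received 2 mg/kg i.v. (1.0 mg/mL in 50% 1-methyl-2-pyrrolidinone/saline) or 10 mg/kg p.o. (1.0 mg/mL in 5% DMSO/0.5% MC/0.2% Tween80). Plasma and brain AUC0-inf were measured, and the B/P ratio was calculated from i.v. AUC0-inf.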

CYP3A4 = CYP3A4 (Homo sapiens, UniProt P08684); experiment: Inhibition of CYP3A4 (unknown origin) at 0.5 uM; type: ADME
[23] = AUC in OF1 mouse plasma at 10 mg/kg, po; type: ADME, organism-based; parameters: dose 10 mg/kg, route oral; outline: as §2
[24] = Elimination half life in OF1 mouse plasma at 10 mg/kg, po; type: ADME, organism-based; parameters: dose 10 mg/kg, route oral; conditions: read-out: beta t1/2 (converted); outline: as §2

T1 sequence (Q9Y5N1 whole entry): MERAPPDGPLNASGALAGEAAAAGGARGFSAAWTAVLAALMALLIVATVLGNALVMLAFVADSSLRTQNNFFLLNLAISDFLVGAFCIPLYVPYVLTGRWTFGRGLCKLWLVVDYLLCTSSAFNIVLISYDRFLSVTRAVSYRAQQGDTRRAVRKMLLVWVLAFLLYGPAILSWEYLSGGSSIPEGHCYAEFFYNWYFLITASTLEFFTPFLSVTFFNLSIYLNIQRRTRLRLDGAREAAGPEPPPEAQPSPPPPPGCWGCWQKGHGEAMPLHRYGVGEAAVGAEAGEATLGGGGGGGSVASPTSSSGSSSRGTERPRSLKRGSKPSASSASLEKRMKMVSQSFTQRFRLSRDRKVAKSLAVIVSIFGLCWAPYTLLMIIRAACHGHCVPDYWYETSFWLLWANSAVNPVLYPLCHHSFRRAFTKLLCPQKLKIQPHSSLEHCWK
Chain of CYP3A4 (P08684 whole entry): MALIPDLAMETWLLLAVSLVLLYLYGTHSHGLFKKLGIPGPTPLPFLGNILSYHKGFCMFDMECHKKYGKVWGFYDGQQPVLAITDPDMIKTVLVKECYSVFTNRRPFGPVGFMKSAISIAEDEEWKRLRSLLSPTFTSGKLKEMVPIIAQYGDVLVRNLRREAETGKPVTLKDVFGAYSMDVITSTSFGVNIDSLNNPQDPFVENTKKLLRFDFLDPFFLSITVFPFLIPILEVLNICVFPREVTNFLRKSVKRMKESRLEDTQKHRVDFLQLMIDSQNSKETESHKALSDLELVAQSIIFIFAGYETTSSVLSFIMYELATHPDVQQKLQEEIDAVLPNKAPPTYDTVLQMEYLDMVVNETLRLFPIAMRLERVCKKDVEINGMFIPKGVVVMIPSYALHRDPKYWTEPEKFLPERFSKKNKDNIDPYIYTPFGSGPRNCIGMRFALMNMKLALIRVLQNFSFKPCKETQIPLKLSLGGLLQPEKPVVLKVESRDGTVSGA
Chain of Sigma non-opioid intracellular receptor 1 (Homo sapiens) (Q99720 whole entry): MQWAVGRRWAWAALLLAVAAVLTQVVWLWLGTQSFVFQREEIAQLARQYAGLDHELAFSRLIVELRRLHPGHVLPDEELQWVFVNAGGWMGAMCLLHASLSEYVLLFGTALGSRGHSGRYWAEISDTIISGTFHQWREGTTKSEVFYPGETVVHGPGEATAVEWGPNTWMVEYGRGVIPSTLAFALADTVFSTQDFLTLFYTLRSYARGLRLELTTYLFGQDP

- concentration at 5 min [1]: 28 µM
- concentration at 0.25 h [2]: 11 µM
- Stability (Plasma [3]): Stable
- half-life [5]: 1.9 h
- Stability (Plasma [6]): Stable
- bioavailability [7]: 80%
- inhibition (INH) [8]: Not Active
- inhibition [9]: 53%
- Stability [10]: Stable
- Ki (Histamine H3 receptor [12]): 1 nM
- AUC(0-inf) [13]: 700 ng·h/mL
- half-life [14]: 0.83 h
- CLH (Hepatocyte): 0.031 mL/h
- EC50 (Histamine H3 receptor [15]): 0.9 nM
- Stability (Plasma [16]): Stable
- half-life [17]: 3.6 h
- Stability (Plasma [18]): Stable
- logP [19]: 1.31
- inhibition (INH) (Cytochrome P450 1A2): Active
- AUC(0-inf) [20]: 1100 ng·h/mL
- clearance (Plasma [21]): 30 mL/min/kg
- Vd [22]: 3.5 L/kg
- inhibition at 0.5 µM (CYP3A4): 49%
- AUC [23]: 3200 ng·h/mL
- half-life [24]: 2.3 h
SMILES: Cc1cc(N2CC[C@H](N3CCC[C@@H]3C)C2)ccc1NC(=O)C1CCOCC1
- Activity (Mus musculus [4]): Non-toxic
- Activity (Salmonella typhimurium): Non-toxic
- Activity (Mus musculus [11]): Non-toxic
- Activity (Rattus norvegicus): Active
- Activity (Cynomolgus monkey): Non-toxic
